Data on 24 compounds can be found in ChEMBL document CHEMBL1124413, “Quinazoline antifolate thymidylate synthase inhibitors: nitrogen, oxygen, sulfur, and chlorine substituents in the C2 position” (J Med Chem, 1989).

One data set has as its system L1210. The experiment in a line: Tested for inhibition of L1210 mouse leukemia cell growth in culture. It counts as functional, cell-based. The gist of the method:
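L1210 mouse leukemia cells were grown in culture with the test agent. The result was expressed as IC50, the concentration that inhibits cell growth by 50%.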

For the next data set, the target named is T1, Dihydrofolate reductase (Homo sapiens, UniProt P00374).
T1 sequence (P00374 whole entry): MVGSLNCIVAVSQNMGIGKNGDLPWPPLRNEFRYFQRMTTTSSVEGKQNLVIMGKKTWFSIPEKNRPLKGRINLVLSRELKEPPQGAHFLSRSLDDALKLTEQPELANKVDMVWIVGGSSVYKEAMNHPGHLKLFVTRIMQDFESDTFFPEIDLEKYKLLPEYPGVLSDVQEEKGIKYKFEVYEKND
In words: Effect against dihydrofolate reductase (DHFR).

Data set [1] is described as follows: Compound was tested for its solubility in 0.20 M aqueous NaH2PO4 initially at pH 7. The class given is ADME. The conditions noted are these: 0.20 M aqueous NaH2PO4, pH 7.
Data set [2] in a line: Compound was tested for its solubility in 0.01 M aqueous NaH2PO4 initially at pH 7. The conditions noted are these: 0.01 M aqueous NaH2PO4, pH 7. The class given is ADME. The gist of the method: (§1)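 Compound was dissolved to saturation in 0.01 M aqueous NaH2PO4 adjusted initially to pH 7. Solubility was reported as mg/mL, and the pH reached by the saturated solution was recorded.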

A short description of data set [3]: pH attained by the compound at saturation after dissolving in 0.01 M aqueous NaH2PO4 initially at pH 7. The class given is ADME. Conditions: buffer. Put shortly:
as §1

The nature of data set [4]: pH attained by the compound at saturation after dissolving in 0.20 M aqueous NaH2PO4 initially at pH 7. It counts as ADME. Conditions: buffer.

Values after ≈ are worked out from the molar mass of the structure shown. A value given as a limit tells only on which side of the number the result lay.

`C#CCN(Cc1ccc2nc(-n3ccnc3)nc(O)c2c1)c1ccc(C(=O)NC(CCC(=O)O)C(=O)O)cc1` (stereo not drawn) came in with an IC50 with L1210 of more than 100 µM.

For `C#CCN(Cc1ccc2nc(OCCO)nc(O)c2c1)c1ccc(C(=O)NC(CCC(=O)O)C(=O)O)cc1` (stereo not drawn), in the data set on L1210, the IC50 was more than 100 µM.

In the data set on L1210, `C#CCN(Cc1ccc2nc(OCC)nc(O)c2c1)c1ccc(C(=O)NC(CCC(=O)O)C(=O)O)cc1` (stereo not drawn) came in with an IC50 of more than 100 µM.

In the data set on L1210, `COc1nc(O)c2cc(CN(CCCO)c3ccc(C(=O)NC(CCC(=O)O)C(=O)O)cc3)ccc2n1` (stereo not drawn) showed an IC50 of 80 µM.

Regarding `C#CCN(Cc1ccc2nc(N(C)C)nc(O)c2c1)c1ccc(C(=O)NC(CCC(=O)O)C(=O)O)cc1` (stereo not drawn), the IC50 in the data set on L1210 was more than 100 µM.

Regarding `C#CCN(Cc1ccc2nc(NCCN)nc(O)c2c1)c1ccc(C(=O)NC(CCC(=O)O)C(=O)O)cc1` (stereo not drawn), the IC50 in the data set with L1210 came to 97 µM.

`COc1nc(O)c2cc(CNc3ccc(C(=O)NC(CCC(=O)O)C(=O)O)cc3)ccc2n1` (stereo not drawn) had a Ki on Dihydrofolate reductase of approximately 0.6 µM. Further, the IC50 in the data set with L1210 is 6.4 µM.

For `C#CCN(Cc1ccc2[nH]c(N)nc(=O)c2c1)c1ccc(C(=O)NC(CCC(=O)O)C(=O)O)cc1` (stereo not drawn), the results for the solubility in data set [1] and in data set [2] were 60 µg/mL (≈ 126 µM) and 50 µg/mL (≈ 105 µM), respectively. For the same compound, the pH in data set [3] turned out to be 5.76; in data set [4], 6.78. The same compound gave a concentration for half-maximal inhibition (IC50) in the data set on L1210 of 3.4 µM.

On to `COc1nc(O)c2cc(CN(C)c3ccc(C(=O)NC(CCC(=O)O)C(=O)O)cc3)ccc2n1` (stereo not drawn), for which the half-maximal inhibitory concentration (IC50) with L1210 amounted to 7 µM.

Consider `C=CCN(Cc1ccc2nc(OC)nc(O)c2c1)c1ccc(C(=O)NC(CCC(=O)O)C(=O)O)cc1` (stereo not drawn), for which it took 16 µM to reach half-maximal inhibition in the data set with L1210 (IC50).

Take `C#CCN(Cc1ccc2nc(NC)nc(O)c2c1)c1ccc(C(=O)NC(CCC(=O)O)C(=O)O)cc1` (stereo not drawn): the IC50 in the data set on L1210 worked out at 24 µM.

Compound `C#CCN(Cc1ccc2nc(SC)nc(O)c2c1)c1ccc(C(=O)NC(CCC(=O)O)C(=O)O)cc1` (stereo not drawn) returned an IC50 in the data set on L1210 of 13 µM.

Compound `C#CCN(Cc1ccc2nc(NCCO)nc(O)c2c1)c1ccc(C(=O)NC(CCC(=O)O)C(=O)O)cc1` (stereo not drawn) had an IC50 in the data set on L1210 of 47 µM.

In turn, `CCN(Cc1ccc2nc(OC)nc(O)c2c1)c1ccc(C(=O)NC(CCC(=O)O)C(=O)O)cc1` (stereo not drawn) yielded an IC50 in the data set on L1210 of 12 µM.

In the case of `C#CCN(Cc1ccc2nc(OC)nc(O)c2c1)c1ccc(C(=O)NC(CCC(=O)O)C(=O)O)cc1` (stereo not drawn), the solubility in data set [1] was 6600 µg/mL (≈ 13400 µM); in data set [2], 1200 µg/mL (≈ 2440 µM). Besides, the values for the pH in data set [3] and in data set [4] were 4.93 and 5.67, respectively. Moreover, in the data set with L1210, the IC50 was found to be 1.9 µM.

As to `C#CCN(Cc1ccc2nc(NCC)nc(O)c2c1)c1ccc(C(=O)NC(CCC(=O)O)C(=O)O)cc1` (stereo not drawn), the IC50 in the data set on L1210 was more than 100 µM.

`C#CCN(Cc1ccc2nc(Oc3ccccc3)nc(O)c2c1)c1ccc(C(=O)NC(CCC(=O)O)C(=O)O)cc1` (stereo not drawn) came in with an IC50 in the data set on L1210 of more than 100 µM.

Regarding `C#CCN(Cc1ccc2nc(NCC(=O)O)nc(O)c2c1)c1ccc(C(=O)NC(CCC(=O)O)C(=O)O)cc1` (stereo not drawn), the IC50 with L1210 was more than 100 µM.

As for `C#CCN(Cc1ccc2nc(S)nc(O)c2c1)c1ccc(C(=O)NC(CCC(=O)O)C(=O)O)cc1` (stereo not drawn), half-maximal inhibition in the data set with L1210 (IC50) was put at 60 µM.

Regarding `COc1nc(O)c2cc(CN(CCO)c3ccc(C(=O)NC(CCC(=O)O)C(=O)O)cc3)ccc2n1` (stereo not drawn), in the data set with L1210, the IC50 worked out at 7.3 µM.

On to `C#CCN(Cc1ccc2nc(NCCN(C)C)nc(O)c2c1)c1ccc(C(=O)NC(CCC(=O)O)C(=O)O)cc1` (stereo not drawn), for which the IC50 in the data set on L1210 was more than 100 µM.

As for `COc1nc(O)c2cc(CN(CCF)c3ccc(C(=O)NC(CCC(=O)O)C(=O)O)cc3)ccc2n1` (stereo not drawn), in the data set with L1210, the IC50 worked out at 17 µM.

In the data set on L1210, `C#CCN(Cc1ccc2nc(OCCOC)nc(O)c2c1)c1ccc(C(=O)NC(CCC(=O)O)C(=O)O)cc1` (stereo not drawn) showed an IC50 of 100 µM.

As to `C#CCN(Cc1ccc2nc(Cl)nc(O)c2c1)c1ccc(C(=O)NC(CCC(=O)O)C(=O)O)cc1` (stereo not drawn), the concentration for half-maximal inhibition (IC50) in the data set with L1210 was 67 µM.

As usually defined, the IC50 is the concentration at which inhibition is half-maximal. Read a high IC50 as weaker potency in that assay. Broadly, the Ki is the dissociation constant of the complex between target and ligand, obtained from inhibition or displacement. For orientation: solubility means the concentration that dissolves in the medium under given conditions. Read a high solubility as much dissolved substance.
